Test results from ChEMBL document CHEMBL4334552, “Discovery of BMS-986260, a Potent, Selective, and Orally Bioavailable TGFβR1 Inhibitor as an Immuno-oncology Agent” (ACS Med Chem Lett, 2020).
Calls of active or inactive are those of the source. The calls are words filed in the database; no cut-off is given here.

Columns and labels:
[1] = Total AUC in Balb/C mouse at 10 mg/kg, po; format: ADME, organism-based; set-up: dose 10 mg/kg, route oral, time AUCmax; settings: in vivo
Summary of the method: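 Male Balb/C mice (n = 3) dosed iv at 5 mg/kg and po at 10 mg/kg. Vehicle was 70% 25 mM acetate buffer pH 4.0, 5% ethanol and 25% PEG 400.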

[2] = Half life in human liver microsomes in presence of NADPH; format: ADME, Microsome
TGF-beta receptor type-1 = target: T1, TGF-beta receptor type-1 (Homo sapiens, UniProt P36897); experiment: Inhibition of TGFBR1 in TGFbeta-stimulated human NHLF cells assessed as reduction in SMAD2 nuclear translocation
T1 sequence (P36897 whole entry): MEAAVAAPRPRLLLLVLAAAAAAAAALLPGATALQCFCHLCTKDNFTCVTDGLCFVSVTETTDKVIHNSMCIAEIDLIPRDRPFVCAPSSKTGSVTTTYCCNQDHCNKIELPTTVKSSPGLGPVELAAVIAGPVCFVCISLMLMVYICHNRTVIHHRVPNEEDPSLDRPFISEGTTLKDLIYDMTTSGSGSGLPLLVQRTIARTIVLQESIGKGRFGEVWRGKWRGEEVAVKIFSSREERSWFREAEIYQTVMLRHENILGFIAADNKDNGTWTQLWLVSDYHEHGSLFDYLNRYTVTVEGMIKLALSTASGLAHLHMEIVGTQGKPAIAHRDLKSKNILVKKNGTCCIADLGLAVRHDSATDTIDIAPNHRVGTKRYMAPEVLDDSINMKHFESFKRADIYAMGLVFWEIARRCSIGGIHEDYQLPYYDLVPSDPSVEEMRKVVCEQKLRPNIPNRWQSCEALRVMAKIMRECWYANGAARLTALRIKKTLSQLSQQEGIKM

[3] = Protein binding in human serum assessed as unbound fraction; format: ADME, cell-free
[4] = Protein binding in dog serum assessed as unbound fraction; format: ADME, cell-free, Canis lupus familiaris
[5] = Metabolic stability of compound in mouse liver microsomes assessed as compound remaining; format: ADME, Microsome
[6] = Half life in rat hepatocytes; format: ADME, cell-based, Hepatocyte
[7] = Half life in dog hepatocytes; format: ADME, cell-based, Canis lupus familiaris, Hepatocyte
Cytochrome P450 2C8 = target: T2, Cytochrome P450 2C8 (Homo sapiens, UniProt P10632); experiment: Inhibition of recombinant CYP2C8 (unknown origin); format: ADME
T2 sequence (P10632 whole entry): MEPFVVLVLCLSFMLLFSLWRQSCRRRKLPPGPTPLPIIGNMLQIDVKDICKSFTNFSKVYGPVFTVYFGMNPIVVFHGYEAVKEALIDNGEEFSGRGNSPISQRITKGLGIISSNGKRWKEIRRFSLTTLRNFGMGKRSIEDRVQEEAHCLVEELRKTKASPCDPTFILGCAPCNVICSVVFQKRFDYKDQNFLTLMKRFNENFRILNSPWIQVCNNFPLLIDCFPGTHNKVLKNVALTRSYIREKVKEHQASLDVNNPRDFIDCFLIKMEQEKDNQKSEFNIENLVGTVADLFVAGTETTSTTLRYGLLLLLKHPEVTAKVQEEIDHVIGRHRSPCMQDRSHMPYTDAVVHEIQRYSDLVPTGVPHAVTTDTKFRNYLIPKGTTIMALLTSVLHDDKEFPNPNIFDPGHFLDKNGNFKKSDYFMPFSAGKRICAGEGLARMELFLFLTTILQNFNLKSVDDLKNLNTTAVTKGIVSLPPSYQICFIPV

Cytochrome P450 2C9 = Cytochrome P450 2C9 (Homo sapiens, UniProt P11712); experiment: Inhibition of recombinant CYP2C9 (unknown origin); format: ADME
[8] = target: T3, Nuclear receptor subfamily 1 group I member 2 (Homo sapiens, UniProt O75469); experiment: Activation of PXR (unknown origin)
T3 sequence (O75469 whole entry): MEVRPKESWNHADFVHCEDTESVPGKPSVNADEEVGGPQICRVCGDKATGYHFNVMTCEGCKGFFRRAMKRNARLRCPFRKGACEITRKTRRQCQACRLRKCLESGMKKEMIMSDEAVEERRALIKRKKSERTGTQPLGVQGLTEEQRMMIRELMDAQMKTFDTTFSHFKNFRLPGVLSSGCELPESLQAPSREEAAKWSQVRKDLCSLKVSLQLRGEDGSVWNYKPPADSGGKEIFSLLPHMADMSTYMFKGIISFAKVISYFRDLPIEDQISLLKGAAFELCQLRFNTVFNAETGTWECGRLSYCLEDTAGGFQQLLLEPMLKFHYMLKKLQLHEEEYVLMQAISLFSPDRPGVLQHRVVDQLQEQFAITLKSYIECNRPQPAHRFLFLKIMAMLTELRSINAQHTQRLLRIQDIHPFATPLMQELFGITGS

[9] = Oral bioavailability in Sprague Dawley rat at 10 mg/kg; format: ADME, organism-based; settings: in vivo
Summary of the method: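 Male Sprague–Dawley rats (n = 3) received a PEG400 solution iv at 5 mg/kg and po at 10 mg/kg.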

[10] = Tmax in Beagle dog at 5 mg/kg, po; format: ADME, organism-based, Canis lupus familiaris; settings: in vivo
Summary of the method: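 Male Beagle dogs (n = 2) were pretreated with pentagastrin and dosed iv at 1 mg/kg and po at 5 mg/kg. The oral vehicle was 5% ethanol, 45% PEG400 and 50% 25 mM acetate buffer pH 4.0. The iv vehicle was 5:45:50 EtOH/PEG400/saline at 1 mL/kg.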

[11] = Efflux ratio of permeability in human Caco2 cells; format: ADME, cell-based; settings: Caco-2
[12] = Intrinsic permeability in human Caco2 cells; format: ADME, cell-based; settings: Caco-2
MC-38 [13] = experiment: Antitumour activity against mouse MC38 cells allografted in C57Bl/6 mouse assessed as tumour growth upto 15 mg/kg, po qd for 28 days by digital caliper analysis; format: functional, organism-based
Summary of the method: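 C57/BL6 mice bearing subcutaneous right-flank MC38 tumors (0.1 mL of 1 × 10^7 cells/mL) were randomized at about 100 mm3. Monotherapy was given orally once daily for 28 days at up to 15 mg/kg.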

MC-38 [14] = experiment: Antitumour activity against mouse MC38 cells allografted in C57Bl/6 mouse assessed as reduction in tumour growth at 3.75 to 15 mg/kg, po qd for 28 days cotreated with anti-PD1 at 10 mg/kg, ip every 4 days for 3 doses by digital caliper analysis; format: functional, organism-based
Summary of the method: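 C57/BL6 mice received 0.1 mL of MC38 cells (1 × 10^7 cells/mL) subcutaneously in the right flank. Mice were randomized at about 100 mm3, typically day 5. Oral dosing was once daily for 28 days at 3.75, 7.5 or 15 mg/kg. Anti-PD-1 was given at 10 mg/kg IP every 4 days for three doses. Isotype IgG1 MOPC-21 served as control on the same schedule.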

4T1 = experiment: Inhibition of metastasis in mouse 4T1 cells allografted in Balb/C mouse at 3.75 to 7.5 mg/kg, po qd for 28 days cotreated with anti-PD1 at 10 mg/kg, ip every 4 days for 3 doses by India ink/Fekete's solution based staining; format: functional, organism-based
[15] = Cardiovascular toxicity in rat assessed as aortic pathology at 1 mg/kg, po for 10 days; format: organism-based; settings: in vivo, 240 h
Summary of the method: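 Exploratory toxicology studies of 10 days with daily oral dosing in rats and dogs. Cardiovascular findings, including valvulopathy and aortic pathology, were assessed.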

Salmonella typhimurium = experiment: Genotoxicity against Salmonella typhimurium by Ames test; format: toxicity, organism-based; settings: salmonella enterica subsp. enterica serovar typhimurium
Cytochrome P450 2C19 = Cytochrome P450 2C19 (Homo sapiens, UniProt P33261); experiment: Induction of recombinant CYP2C19 (unknown origin) up to 24 microM; format: ADME; settings: recombinant enzyme
Cytochrome P450 2C19, sequence (P33261 whole entry): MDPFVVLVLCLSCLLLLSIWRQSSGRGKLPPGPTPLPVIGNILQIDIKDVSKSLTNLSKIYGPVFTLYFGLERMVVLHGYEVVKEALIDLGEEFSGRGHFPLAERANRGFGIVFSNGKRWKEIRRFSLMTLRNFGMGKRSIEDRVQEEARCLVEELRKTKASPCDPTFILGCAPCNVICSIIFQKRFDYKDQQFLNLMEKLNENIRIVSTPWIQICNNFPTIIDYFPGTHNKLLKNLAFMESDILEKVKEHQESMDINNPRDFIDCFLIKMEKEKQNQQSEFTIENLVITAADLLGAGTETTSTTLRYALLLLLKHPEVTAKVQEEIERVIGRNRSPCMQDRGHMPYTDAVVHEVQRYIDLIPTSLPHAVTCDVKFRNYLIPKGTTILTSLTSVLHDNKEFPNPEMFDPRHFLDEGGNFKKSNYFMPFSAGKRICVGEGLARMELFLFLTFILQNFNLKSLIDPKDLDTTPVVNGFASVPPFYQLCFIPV

Cytochrome P450 2C9, sequence (P11712 whole entry): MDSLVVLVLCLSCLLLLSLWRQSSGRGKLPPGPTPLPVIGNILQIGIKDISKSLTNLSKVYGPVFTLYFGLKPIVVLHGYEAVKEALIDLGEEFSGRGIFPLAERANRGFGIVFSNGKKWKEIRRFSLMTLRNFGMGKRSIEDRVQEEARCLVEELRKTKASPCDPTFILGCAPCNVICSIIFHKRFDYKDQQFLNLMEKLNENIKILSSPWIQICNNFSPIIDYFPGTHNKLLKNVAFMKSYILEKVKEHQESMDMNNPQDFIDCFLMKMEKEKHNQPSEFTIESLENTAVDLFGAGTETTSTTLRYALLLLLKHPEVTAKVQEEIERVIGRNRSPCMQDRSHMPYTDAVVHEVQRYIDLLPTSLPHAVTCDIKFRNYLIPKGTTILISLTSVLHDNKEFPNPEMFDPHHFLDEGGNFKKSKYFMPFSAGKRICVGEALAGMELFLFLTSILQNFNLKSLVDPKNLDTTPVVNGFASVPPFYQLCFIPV

AUC [1]: 80.5 µM·h | half-life [2]: 23 min | IC50 (TGF-beta receptor type-1): 0.19 µM | fraction unbound [3]: 0.1 | fraction unbound [4]: 0.13 | Stability [5]: 81% | half-life [6]: 320 min | half-life [7]: 62 min | IC50 (Cytochrome P450 2C8): > 20 µM | IC50 (Cytochrome P450 2C9): > 20 µM | EC50 [8]: > 24 µM | bioavailability [9]: > 100% | Tmax [10]: 40.2 min | efflux ratio [11]: 2.5 | Papp [12]: 27.2 ×10⁻⁶ cm/s | Activity (Cytochrome P450 2C19): Not Active
SMILES: N#Cc1cnc2ccc(-c3c(-c4ccc(F)c(Cl)c4)ncn3CCO)nn12
inhibition (MC-38 [13]): inactive | inhibition (MC-38 [14]): Active | inhibition (4T1): Active | Activity [15]: Toxic | Activity (Salmonella typhimurium): Non-Toxic
